Target: Bromodomain-containing protein 4 (Homo sapiens, UniProt O60885)
Experiment: Inhibition of TEV cleavage site-fused-GST tagged BRD4(BD1) (unknown origin) using SGRGK(Ac)CGK(Ac)-GLGK(Ac)GGAK(Ac)RHRKVG-peptide after 3 hrs by HTRF assay
In short: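 GST-BRD4(BD1) purified on glutathione resin and by size exclusion; tetra-acetylated H4 peptide as ligand. Buffer 50 mM HEPES pH 7.5, 400 mM KF, 0.1% BSA, 0.5% DMSO final; 3 h at room temperature.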

- IC50: 251 nM
SMILES: CCn1cnc2c1c(=O)[nH]c(=O)n2Cc1ccc(CNS(=O)(=O)c2ccc3c(c2)CCCC(=O)N3)cc1

From BindingDB's records for doi:10.1021/acs.jmedchem.8b00653 (Aix-Marseille University, 2018)
